For five compounds, IC50, Activity and inhibition results are on record in ChEMBL document CHEMBL3868584, “Cerasoidine, a Bis-aporphine Alkaloid Isolated from Polyalthia cerasoides during Screening for Wnt Signal Inhibitors” (J Nat Prod, 2016).

The term IC50 denotes the concentration that gives 50% inhibition.

The source made the active and inactive calls. The rule behind the calls is not given here.

The nature of data set [1]: Inhibition of Wnt signalling in human STF/293 cells assessed as suppression of TCF/beta-catenin-mediated transcriptional activity after 24 hrs by superTOPflash reporter gene assay. The format is cell-based. Conditions: STF/293, 24 h. For orientation: Reporter assays use an easily measured gene product as a stand-in for the process of interest.
Data set [2] in a line: Cytotoxicity against human STF/293 cells assessed as reduction in cell viability at 10 to 40 uM after 24 hrs by fluorescein diacetate based assay. The format is toxicity. Particulars: hek293, 24 h.
The nature of data set [3]: Inhibition of Wnt signalling in human SW480 cells assessed as decrease in beta-catenin level in nucleus at 20 to 60 uM after 24 hrs by Western blot analysis. The format is cell-based. In short, it runs like this:
(§1)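 SW480 colon cancer cells were treated, then whole, cytoplasmic and nuclear lysates were prepared. These were immunoblotted with anti-β-catenin and anti-c-myc antibodies. β-Actin served as the cytoplasmic fraction control and histone H1 as the nuclear fraction control.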
Background: In western blotting, separated proteins are transferred to a membrane and probed.

A short description of data set [4]: Inhibition of Wnt signalling in human SW480 cells assessed as decrease in c-myc level after 24 hrs by Western blot analysis. The data set is classed as cell-based. In short, it runs like this:
as §1

A short description of data set [5]: Cytotoxicity against human STF/293 cells assessed as reduction in cell viability at 0.5 to 2 uM after 24 hrs by fluorescein diacetate based assay. The data set is classed as toxicity. Conditions: hek293, 24 h.
Data set [6] is described as follows: Cytotoxicity against human STF/293 cells assessed as reduction in cell viability at 2 to 10 uM after 24 hrs by fluorescein diacetate based assay. The data set is classed as toxicity. Particulars: hek293, 24 h.
Data set [7] is described as follows: Inhibition of Wnt signalling in human STF/293 cells assessed as decrease in beta-catenin levels after 24 hrs by Western blot analysis. The data set is classed as cell-based. In short, it runs like this:
(§2)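 STF/293 cells were exposed to the test agent and lysed. Lysates were immunoblotted for β-catenin, c-myc and PPARδ, with β-actin as the protein loading control.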

Data set [8] in a line: Inhibition of Wnt signalling in human STF/293 cells assessed as decrease in c-myc levels after 24 hrs by Western blot analysis. The data set is classed as cell-based. The procedure, abridged: as §2
Data set [9] in a line: Inhibition of Wnt signalling in human STF/293 cells assessed as decrease in PPARdelta levels after 24 hrs by Western blot analysis. The data set is classed as cell-based. The procedure, abridged: as §2

As for `COc1ccc2c(c1)c(-c1c3c4c(cc5c(c4c4ccc(OC)cc14)OCO5)CCN3)c1c3c(cc4c(c32)OCO4)CCN1` [BIDEBILINE E], the IC50 in [1] amounted to 20.2 µM. For the same compound, the Activity entry in data set [2] is recorded as “Non-Toxic”. Besides, the inhibition result in data set [3] is “Active”. Moreover, the inhibition result in [4] is “Dose-dependent effect”.
For the compound `COc1cc2c(cc1OC)-c1cc3ccc(OC)c(OC)c3c(=O)n1CC2`, the IC50 in data set [1] stood at 0.6 µM. For the same compound, the Activity result in [5] is recorded as “Non-Toxic”.
On to `COc1ccc2c(c1)C(=O)c1nccc3cc4c(c-2c13)OCO4` [ATHEROSPERMIDINE], for which the IC50 in data set [1] is 7.1 µM. Moreover, the Activity entry in data set [6] was “Non-Toxic”.
For `O=C1c2ccccc2-c2c3c(cc4ccnc1c24)OCO3` [LIRIODENINE], the IC50 in [1] was 0.6 µM. Besides, the Activity result in data set [5] is “Non-Toxic”. Besides, the inhibition result in [7], in data set [8] and in data set [9] was “Dose-dependent effect” each time.
Regarding `COc1cc2c(cc1O)CCn1c-2cc2ccc(O)c(OC)c2c1=O`, the IC50 in data set [1] was 8.7 µM. For the same compound, the Activity entry in data set [6] is “Non-Toxic”.
